Results from ChEMBL document CHEMBL2406960, “Epimeric methylsulfinyladenosine derivatives from the marine ascidian Herdmania momus” (Bioorg Med Chem Lett, 2013).

How the values were obtained:
[1] = tested on: Poliovirus 3; experiment: Antiviral activity against Human poliovirus 3 infected in human HeLa cells assessed as inhibition of virus-induced cytopathic effect by MTT assay; type: functional, organism-based; settings: Enterovirus C
Method in brief: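 Confluent HeLa cells in 96-well plates, in duplicate; samples (20 mg/mL DMSO stock) diluted in MEM/2% FBS, then virus added at 200 CCID50 per well; incubated in CO2 incubator. Protection of cells from virus cytopathic effect read by MTT absorbance and microscopy; EC50 = concentration protecting 50% of cells. Cytotoxicity on mock-infected cells, CC50 = 50% absorbance reduction.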

[2] = tested on: Coxsackievirus B1; experiment: Antiviral activity against Human coxsackievirus B1 infected in human HeLa cells assessed as inhibition of virus-induced cytopathic effect by MTT assay; type: functional, organism-based; settings: Enterovirus B
Method in brief: (§1)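 Confluent HeLa monolayers, in duplicate, got samples (20 mg/mL DMSO stock) diluted in MEM/2% FBS, then virus at 200 CCID50 per well, and were incubated under CO2. Protection was read by MTT and by microscopic inspection. EC50 was the concentration protecting 50% of cells from virus-induced cytotoxicity.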

[3] = tested on: Coxsackievirus B3; experiment: Antiviral activity against Human coxsackievirus B3 infected in human HeLa cells assessed as inhibition of virus-induced cytopathic effect by MTT assay; type: functional, organism-based; settings: Enterovirus B; method in brief: as §1
[4] = Cytotoxicity against human HeLa cells by MTT assay; type: cell-based
Method in brief: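 Mock-infected confluent HeLa cells were treated in duplicate with samples (20 mg/mL DMSO stock) diluted in MEM/2% FBS and incubated under CO2. Viability was read by MTT plus microscopy. CC50 was the concentration that cut mock-infected control absorbance by 50%.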

[5] = Antiviral activity against Human rhinovirus 17 infected in human HeLa cells assessed as inhibition of virus-induced cytopathic effect by MTT assay; type: functional, cell-based, Human rhinovirus B17; settings: Rhinovirus B; method in brief: as §1
[6] = tested on: rhinovirus B14; experiment: Antiviral activity against Human rhinovirus 14 infected in human HeLa cells assessed as inhibition of virus-induced cytopathic effect by MTT assay; type: functional, organism-based; settings: Rhinovirus B; method in brief: as §1
[7] = Antiviral activity against Human rhinovirus 71 infected in human HeLa cells assessed as inhibition of virus-induced cytopathic effect by MTT assay; type: functional, cell-based, Human rhinovirus A71; settings: Rhinovirus A; method in brief: as §1

C[S+]([O-])C[C@H]1O[C@@H](n2cnc3c(N)ncnc32)[C@H](O)[C@@H]1OC(=O)c1c[nH]c2cc(Br)c(O)cc12 (some centres undefined)
> 100 mg/L: EC50 [1] | EC50 [2] | EC50 [3] | CC50 [4] | EC50 [5] | EC50 [6] | EC50 [7]

C[S+]([O-])C[C@H]1O[C@@H](n2cnc3c(N)ncnc32)[C@H](OC(=O)c2c[nH]c3cc(Br)c(O)cc23)[C@@H]1O (mixture of isomers)
> 100 mg/L: EC50 [1] | EC50 [2] | EC50 [3] | CC50 [4] | EC50 [5] | EC50 [6] | EC50 [7]
